# Paper PMC4210426 (The Journal of General Physiology, 2014)
# Values joined by “and” are separate entries in the source; they are usually repeats but may differ in a detail not shown here. Identical values can stand only once. Like-named read-outs stand apart in the source and are kept apart here.
# Columns and labels:
# BK channels (Slo1) = BK channels (Slo1) (Mus musculus, UniProt Q08460); test: Paxilline inhibition of BK current in the presence of bbTBA or 2 M sucrose; type: cell-based
# [1] = biological target: T1, Slo1-C430S-A313C channels (Mus musculus, UniProt Q08460, A378C/C495S); settings: 1 mM MTSET, ref Zhou et al., 2011, cited from earlier work
# T1 sequence (Q08460 whole entry A378C/C495S): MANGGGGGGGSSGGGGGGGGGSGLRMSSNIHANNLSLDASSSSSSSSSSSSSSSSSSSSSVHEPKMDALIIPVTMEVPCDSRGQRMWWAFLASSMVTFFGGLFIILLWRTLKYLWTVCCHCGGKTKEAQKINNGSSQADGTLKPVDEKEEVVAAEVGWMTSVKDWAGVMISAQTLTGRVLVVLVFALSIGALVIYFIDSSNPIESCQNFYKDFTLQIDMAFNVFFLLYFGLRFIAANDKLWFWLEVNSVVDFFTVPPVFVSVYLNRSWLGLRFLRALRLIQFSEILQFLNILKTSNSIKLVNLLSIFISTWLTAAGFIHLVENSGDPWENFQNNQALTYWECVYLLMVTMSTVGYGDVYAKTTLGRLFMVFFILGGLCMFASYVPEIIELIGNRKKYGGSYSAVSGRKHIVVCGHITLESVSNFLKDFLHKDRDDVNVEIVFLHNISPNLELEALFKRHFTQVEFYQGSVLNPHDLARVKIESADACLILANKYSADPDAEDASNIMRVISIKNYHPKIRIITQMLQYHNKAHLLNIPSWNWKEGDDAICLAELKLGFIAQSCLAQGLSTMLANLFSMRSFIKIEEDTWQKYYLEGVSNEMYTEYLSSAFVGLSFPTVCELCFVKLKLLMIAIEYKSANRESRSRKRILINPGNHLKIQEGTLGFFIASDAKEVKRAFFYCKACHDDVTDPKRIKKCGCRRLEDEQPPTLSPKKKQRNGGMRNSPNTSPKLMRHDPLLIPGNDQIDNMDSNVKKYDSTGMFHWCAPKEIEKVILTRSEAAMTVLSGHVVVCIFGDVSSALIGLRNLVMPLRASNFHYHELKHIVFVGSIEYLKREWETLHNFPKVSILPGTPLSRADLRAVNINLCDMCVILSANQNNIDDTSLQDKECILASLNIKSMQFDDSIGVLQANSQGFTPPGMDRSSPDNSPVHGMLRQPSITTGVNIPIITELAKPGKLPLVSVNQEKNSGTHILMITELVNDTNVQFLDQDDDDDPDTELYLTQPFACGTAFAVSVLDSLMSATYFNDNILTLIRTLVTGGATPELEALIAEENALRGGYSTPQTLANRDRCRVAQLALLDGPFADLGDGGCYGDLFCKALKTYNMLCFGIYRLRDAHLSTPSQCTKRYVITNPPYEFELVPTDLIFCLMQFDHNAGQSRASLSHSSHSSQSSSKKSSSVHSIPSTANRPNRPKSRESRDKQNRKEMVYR
# [2] = biological target: T1, Slo1-C430S-A313C channels; test: MTSET modification of A313C in closed BK channels, without and with paxilline; type: cell-based; settings: 500 nM paxilline, −80 mV, 0 Ca^2+
# How it was run: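 Slo1-C430S-A313C channels in oocyte inside-out patches. 1 mM MTSET applied for 120 s at −80 mV holding in 0 Ca2+. Currents recorded with 300 µM Ca2+ before and after modification, with steps up to 200 mV. Separate control G-V sets were collected for modification without and with test compound.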
# [3] = cited from earlier work
# [4] = biological target: BK channel voltage sensors (mSlo1) (Mus musculus, UniProt Q08460); test: Gating current measurements in inside-out macropatches; type: cell-based; settings: with 500 nM paxilline, 0 Ca^2+
# BK channel voltage sensors (mSlo1), sequence (Q08460 whole entry): as the sequence (Q08460 whole entry A378C/C495S) above, with C378A, S495C counted along it
# How it was run: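 Inside-out macropatches from oocytes, room temperature (∼22–25°C). Pipette solution (mM): 127 TEA-OH, 125 methanesulfonic acid, 2 MgCl2, 10 HEPES, pH 7.0. Internal solution (mM): 141 NMDG, 135 methanesulfonic acid, 10 HEPES, 5 EGTA, pH 7.0. Voltage commands filtered at 20 kHz. Gating currents filtered at 10 kHz and sampled at 100 kHz. P/5 subtraction of capacitive and leak currents from −80 mV holding.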
# BK channels (mSlo1) [5] = biological target: T2, BK channels (mSlo1) (Mus musculus, UniProt Q08460); test: NPo measurements at negative potentials in macropatches; type: cell-based
# T2 sequence (Q08460 whole entry): as the sequence (Q08460 whole entry A378C/C495S) above, with C378A, S495C counted along it
# BK channels (mSlo1) [6] = biological target: T2, BK channels (mSlo1); test: Kinetics of onset of and recovery from paxilline inhibition of BK current; type: cell-based
# How it was run: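 Oocyte inside-out patches with fast perfusion, room temperature. BK availability monitored by brief steps to 160 mV. Onset came from wash-in of 100 nM test compound at −80 mV, 300 µM Ca2+, fitted with single exponentials. Block rate was measured over 5–2,000 nM at −80 and −100 mV, with step interval cut to 0.2 s at highest concentrations. Recovery followed a switch in equilibration voltage or washout. Kd was derived from kinetic rates.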
# [7] = biological target: Slo1-A313C channels (unmodified, MTSET-, MTSEA- or MTSES-modified) (Mus musculus, UniProt Q08460, A378C/C495S); test: Paxilline block of Slo1-A313C currents before and after MTS modification; type: cell-based; settings: 100 nM paxilline; for fractional block: 0 mV
# Slo1-A313C channels (unmodified, MTSET-, MTSEA- or MTSES-modified), sequence (Q08460 whole entry A378C/C495S): as the sequence (Q08460 whole entry A378C/C495S) above
# [8] = system: pH-regulated Slo3 K^+ channel; settings: cited from earlier work
# BK channel G311 mutant = settings: ref Zhou et al., 2010; cited from earlier work
# BK channels (mSlo1) [9] = biological target: T2, BK channels (mSlo1); type: cell-based
# How it was run: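 Oocyte inside-out patches at ∼22–25°C. Pipette (mM): 140 K-methanesulfonate, 20 KOH, 10 HEPES, 2 MgCl2, pH 7.0. Cytosolic Ca2+ buffered with 5 mM HEDTA (10 µM) or unbuffered (300 µM). Test compound equilibrated for 4 min at set holding potential/Ca2+ before G-V from brief test steps. Concentration series (at least four) used steps to 160 mV at −70 to 70 mV. Hill and allosteric-scheme fits.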
# BK channels [10] = test: bbTBA block of BK channels; type: cell-based; settings: assuming a zδ of 0.148 e assigned to the forward rate
# BK channels [11] = settings: at 100 mV; ref Wilkens and Aldrich, 2006; cited from earlier work
# CNG channels = settings: ref Fodor et al., 1997a,b; cited from earlier work
# [12] = in 100 nM paxilline, 10 µM Ca^2+, holding potential 0 mV
# [13] = with 50 nM paxilline, all solutions 10 mM DTT, n = 7 patches
# BK channels (Slo1), sequence (Q08460 whole entry): as the sequence (Q08460 whole entry A378C/C495S) above, with C378A, S495C counted along it
smiles,measurement,setting,value
OC[C@H]1O[C@@](CO)(O[C@H]2O[C@H](CO)[C@@H](O)[C@H](O)[C@H]2O)[C@@H](O)[C@@H]1O [sucrose],Vh of activation,"BK channels (Slo1); with 2 M sucrose, 300 µM Ca^2+, tail currents at −120 mV",−12.8 ± 3.3 mV
"C[N+](C)(C)CCSS(C)(=O)=O.[Br-] [MTSET, [2-(trimethylammonium)ethyl] MTS bromide]",reduction in maximal conductance,[1]; closed BK channels,> 50%
same,time constant of modification of A313C of closed BK channels,[1],~23 s
CC(C)(O)[C@H]1O[C@H]2CC[C@@]3(C)[C@@](O)(CC[C@H]4Cc5c([nH]c6ccccc56)[C@@]43C)C2=CC1=O [paxilline],effect on MTSET modification of A313C in closed channels,[2]; 1 mM MTSET for 120 s,no difference in modification with or without paxilline
same,inhibition of BK current during MTSET application,[2],completely inhibited
same,logP,[3],3.62
same,Vh of Qoff,[4],130.2 ± 9.1 mV
same,Vh of Qon,[4],131.4 ± 2.1 mV
same,z of Qoff,[4],0.56 ± 0.035 e
same,z of Qon,[4],0.54 ± 0.025 e
same,normalized NPo,"BK channels (mSlo1) [5]; 100 nM paxilline, −80 mV, 300 µM Ca^2+",< 0.05
same,IC50,"BK channels (mSlo1) [5]; IC50 for reduction in normalized NPo, −80 mV, Hill fit with n = 1",5.5 ± 1.1 nM
same,inhibition at 0.1 µM,BK channels (mSlo1) [5]; read-out: inhibition of BK current (NPo),> 95%
same,Hill coefficient n,"BK channels (mSlo1) [5]; −80 mV, 10 or 300 µM Ca^2+, Hill fit of normalized NPo",0.85 ± 0.25
same,Kd,BK channels (mSlo1) [6],12.9 nM
same,"τon, time constant of onset of inhibition by wash-in","BK channels (mSlo1) [6]; 100 nM paxilline, −80 mV, 300 µM Ca^2+, four patches, mean ± STD",26.3 ± 6.6 s
same,time constant of onset of inhibition after change in equilibration condition,"BK channels (mSlo1) [6]; constant 100 nM paxilline, 80 to −80 mV, 300 µM Ca^2+, four patches, mean ± STD",6.85 ± 1.79 s
same,difference in recovery time constant between 20 and 100 nM paxilline,"BK channels (mSlo1) [6]; recovery at 0 mV in the constant presence of paxilline, seven patches",1.6 fold
same,rate of inhibition of closed channels (slope of blocking rate vs [paxilline]),"BK channels (mSlo1) [6]; −80 and −100 mV, 300 µM Ca^2+, 5 to 2,000 nM paxilline",2e+06 M⁻¹ s⁻¹
same,mean time constant of recovery,BK channels (mSlo1) [6]; −80 mV,37.0 s
same,fractional block,"[7]; MTSEA-modified Slo1-A313C, 10 µM Ca^2+ (Po ∼0.48)",~0.5
same,inhibition relative to unmodified Slo1-A313C,[7]; MTSES-modified Slo1-A313C (Po ∼0.12),only slightly weaker
same,fractional block,"[7]; MTSET-modified Slo1-A313C, 10 µM Ca^2+ (Po ∼0.9)",< 0.1
same,block of Slo1-A313C current,[7]; unmodified A313C,strong block
same,sensitivity to paxilline inhibition,[8],resistant
same,effect of G311 mutation on paxilline inhibition,BK channel G311 mutant,totally abolishes paxilline inhibition
same,inhibition of current,"BK channels (mSlo1) [9]; 10 nM paxilline, 0 mV, 10 µM Ca^2+ (Po <0.02), 4 min",over half
same,inhibition of current,"BK channels (mSlo1) [9]; 100 nM paxilline, 0 mV, 10 µM Ca^2+ (Po <0.02), 4 min",essentially complete inhibition
same,inhibition of current,"BK channels (mSlo1) [9]; 100 nM paxilline, holding potential 80 mV, 300 µM Ca^2+, 1 min of application",almost no inhibition
same,IC50,"BK channels (mSlo1) [9]; IC50 (Hill fit), equilibration 0 mV, 300 µM Ca^2+ (Po ∼0.65)",58.4 ± 2.9 nM
same,IC50,"BK channels (mSlo1) [9]; IC50 (Hill fit), equilibration 40 mV, 300 µM Ca^2+ (Po ∼0.83)",470 ± 94.9 nM
same,IC50,"BK channels (mSlo1) [9]; IC50 (Hill fit), equilibration 70 mV, 300 µM Ca^2+ (Po ∼0.89)",5370 ± 1000 nM
same,IC50,"BK channels (mSlo1) [9]; IC50 (Hill fit), equilibration −70 mV, 300 µM Ca^2+ (Po ∼0.1)",11.7 ± 1.9 nM
same,IC50,"BK channels (mSlo1) [9]; IC50 for paxilline, as maximal Po was approached",~10000 nM
same,IC50,"BK channels (mSlo1) [9]; IC50 for paxilline, channels largely closed",~10 nM
same,reduction in the C-O equilibrium constant L(0),BK channels (mSlo1) [9]; binding of one paxilline molecule,> 500 fold
same,direct inhibition of the open state,BK channels (mSlo1) [9]; concentrations up to 10 µM,not directly inhibited
same,n,BK channels (mSlo1) [9]; fit of Scheme 1 (Eq. 1) to four equilibration conditions,1.09 ± 0.11
same,Vh of G-V curve,BK channels (mSlo1) [9]; [12],24.75 ± 0.13 mV
same,z of G-V curve,BK channels (mSlo1) [9]; [12],0.86 ± 0.01 e
same,affinity for closed conformation relative to open conformation,BK channels (mSlo1) [9]; model-dependent analysis (Scheme 1),> 500 fold and ~500 fold
same,difference between closed- and open-state affinity,"BK channels (mSlo1) [9]; model-independent analysis of IC50 vs state occupancy, and overall conclusion","~1,000 fold"
same,Vh of G-V curve,BK channels (mSlo1) [9]; [13],21.21 ± 1.85 mV
same,z of G-V curve,BK channels (mSlo1) [9]; [13],0.79 ± 0.07 e
same,reduction of current,"BK channels (Slo1); 100 nM paxilline alone for ∼40 s, 0 mV, 10 µM Ca^2+",~80%
same,reduction of the number of channels blocked by paxilline,"BK channels (Slo1); 100 nM paxilline applied together with 100 µM bbTBA, 0 mV, 10 µM Ca^2+",~50%
same,inhibition of BK current,"BK channels (Slo1); 100 nM paxilline with 2 M sucrose in the cytosolic solution, 300 µM Ca^2+",only a weak inhibition
"CCCC[N+](CCCC)(CCCC)Cc1ccc(C(=O)c2ccccc2)cc1 [bbTBA, N-(4-[benzoyl]benzyl)-N,N,N-tributylammonium]",0-voltage forward rate,BK channels [10],6.7e+07 M⁻¹ s⁻¹
same,forward rate of block,BK channels [11],1.2e+08 M⁻¹ s⁻¹
CCCCNc1ccc(C(=O)OCCN(C)C)cc1 [tetracaine],affinity for closed channels relative to open channels,CNG channels,"~1,000 fold"
